# Screening results: PubChem, several laboratories
# Most compounds without a hit are left out; they make up all but 3.9% or so of the library.
# TMEM16A inh = blocks the mouse calcium-activated chloride channel TMEM16A | AID 588511 | actives 1.2% (n = 310,000) | Q8BHY3 | normalized B-score (activity score, 25-100; higher = stronger inhibition) at 10 µM | HEK293 TMEM16A/YFP iodide influx fluorescence, ionomycin;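 active = ratio plate-corrected score three or more library SD toward inhibition, starting fluorescence score within five deviations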;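 note: score derived from kinetic fluorescence span divided by baseline fluorescence per well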
# TAAR1 antag = human TAAR1 antagonism | Q96RJ0 | AID 624466 | actives 1.5% (n = 360,000) | inhibition, % at 3 µM | CHO RD-HGA16 TAAR1, Fluo-8 calcium fluorescence, antagonist;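 active = inhibition above a per-plate cutoff, the mean inhibition of test compounds on that plate plus 3 SD, cut at about 49% in these data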;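 note: 0% = DMSO plus EC80 beta-PEA response and 100% = DMSO alone without agonist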
# Target sequence (Q96RJ0 whole entry, looked up): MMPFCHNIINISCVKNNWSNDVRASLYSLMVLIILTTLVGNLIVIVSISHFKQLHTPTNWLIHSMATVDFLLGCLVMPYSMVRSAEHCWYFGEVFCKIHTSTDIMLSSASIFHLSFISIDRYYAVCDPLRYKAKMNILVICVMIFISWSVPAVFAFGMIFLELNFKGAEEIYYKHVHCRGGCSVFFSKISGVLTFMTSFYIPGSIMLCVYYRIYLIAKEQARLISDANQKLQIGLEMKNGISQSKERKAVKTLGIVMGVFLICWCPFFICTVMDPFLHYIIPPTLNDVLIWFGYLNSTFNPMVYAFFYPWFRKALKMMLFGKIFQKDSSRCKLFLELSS
#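 Material: RD-HGA16 CHO cells with stable hTAAR1 and Gα16; Dosing: single nominal final test compound concentration of 3 µM; Schedule: seeding 17-24 h prior, 75-min 37 °C, 30-min RT dye loading; Detection: kinetic Fluo-8 calcium fluorescence measurement; Measure: % inhibition from peak post-agonist over basal fluorescence ratio; Benchmarks: vehicle and agonist controls.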
# ANO1 activ = activators or potentiators of mouse TMEM16A chloride channel | HEK293 TMEM16A/YFP-H148Q/I152L, iodide quench fluorescence; stronger effect = lower value | actives 0.3% (n = 340,000) | B-score at 10 µM | AID 623877;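 active = fluorescence-ratio B-score plate-corrected deviation score at least 3 library SD below zero, with starting fluorescence score within 5 deviations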;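 note: channel opened by trigger with iodide after compound preincubation; score built on the fluorescence ratio of max minus min over baseline; more negative score means more quench and so TMEM16A activation or potentiation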
# TAAR1 ag = agonists of human TAAR1 | activation, % at 3 µM | actives 0.99% (n = 360,000) | Q96RJ0 | CHO RD-HGA16 TAAR1, Fluo-8 calcium fluorescence; vehicle wells 0%, saturating PEA agonist 100%;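 active = activation above the mean activation of all test compounds in the run plus 3 SD, cut at about 38% in these data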
#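 System: CHO-derived RD-HGA16 cells with stable Gα16 and human TAAR1. Times: 17-24 h plating, Fluo-8 75 min 37 °C, 30 min RT. Measured by: calcium-sensitive Fluo-8 signal, excitation 470-495, emission 515-575 nm. Read-out basis: % activation relative to PEA EC100 response. Control set: DMSO and PEA EC100. Repeats: no replicates (n 1).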
# CRFBP-R2 block = blocks CRF-induced signaling of the CRF-BP/CRF-R2 complex; HEK293 CRF-R2/CRF-BP, CRF-induced calcium fluorescence; inhibition, % at 11.8 µM; actives 0.59% (n = 350,000);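 active = inhibition of the ligand-induced calcium signal above about 50% at the single tested concentration, limit read from the data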
# CRFBP-R2 agonist = agonists of human CRF-binding protein/CRF-R2 receptor complex | HEK293 CRF-R2/CRF-BP, calcium dye fluorescence (FLIPR); percent of saturating CRF peptide response | activation, % at 13.2 µM | actives 0.46% (n = 350,000);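 active = activation of at least 50%, plus an integration ratio under a set limit after plate pattern correction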;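 note: plate controls were neutral control wells without compound for no effect and CRF at EC100 for full effect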
# TAAR1 ag confirm = confirmation of human TAAR1 agonists. shares compounds with TAAR1 ag. activation, % at 3 µM. AID 651783. CHO RD-HGA16 TAAR1, Fluo-8 calcium fluorescence; scaled: DMSO 0%, maximal phenethylamine 100%. actives 82% (n = 2,400);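 active = activation above a cutoff set at the run's mean compound activation plus 3 SD, cut at about 39% in these data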
# Ga16 nonsel ag = counter-screen for TAAR1 agonists: nonselective agonists in parental cells; shares compounds with TAAR1 ag; CHO-Ga16 parental, Fluo-8 calcium fluorescence; normalized to maximal ATP response, DMSO zero; activation, % at 3 µM; actives 50% (n = 2,400); AID 651787;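 active = activation above the run cutoff, the mean activation over all tested wells plus 3 SD, cut at about 12% in these data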;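 note: 0% = DMSO wells and 100% = maximal ATP response on the peak over basal ratio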
# TAAR1 desensitize = TAAR1 response desensitization, agonist counter-screen; shares compounds with TAAR1 ag; CHO RD-HGA16 hTAAR1, Fluo-8 calcium, beta-PEA response inhibition; inhibition, % at 3 µM; actives 46% (n = 2,400); AID 651951;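 active = inhibition above the run cutoff, the mean inhibition of all test compounds plus 3 SD, cut at about 49% in these data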;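 note: beta-PEA stimulus applied at its EC80; loss of beta-PEA calcium signal after compound pretreatment read as receptor desensitization; 0% = DMSO with beta-PEA at EC80 and 100% = DMSO alone without agonist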
# Ga16 antag count = counter-screen for TAAR1 agonists: nonselective Ga16 antagonists | shares compounds with TAAR1 ag | actives 39% (n = 2,400) | inhibition, % at 3 µM | CHO-Ga16 ATP-induced calcium, Fluo-8 fluorescence;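 active = inhibition above the plate's mean compound inhibition plus 3 SD, computed per plate, cut at about 22% in these data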;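 note: 0% = EC80 ATP with DMSO and 100% = DMSO wells without ATP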
# Active calls of the source: *; i = inactive; nt = no result given.
SMILES,TMEM16A inh,TAAR1 antag,ANO1 activ,TAAR1 ag,CRFBP-R2 block,CRFBP-R2 agonist,TAAR1 ag confirm,Ga16 nonsel ag,TAAR1 desensitize,Ga16 antag count
COc1ccc(CC2(CO)CCN(Cc3ccc4nsnc4c3)CC2)cc1,i,-16.2,i,1.7,-6.7,-1.6,nt,nt,nt,nt
OC(c1ccccc1)(C1CCCCC1)C(CN1CCOCC1)c1ccccc1 (stereo unspecified),i,2.5,i,51.6*,-24.0,3.2,59.1*,33.4*,28.8,7.8
Cc1nc(NCCc2ccccc2)c2nnn(Cc3ccccc3Cl)c2n1,i,79.5*,i,86.2*,17.7,-0.2,91.4*,7.6,85.3*,7.9
COc1cc(C(=O)CCN2CCC(c3ccccc3)C2)cc(OC)c1OC (stereo unspecified),i,85.8*,i,92.2*,-3.9,1.7,105.2*,0.2,95.6*,5.1
CCOC(=O)[C@]12CCC=C1N(Cc1ccco1)C(=O)[C@H](CC(=O)NCCc1ccccc1OC)C2,nt,0.2,nt,62.2*,nt,nt,69.0*,-1.1,43.2,10.7
COc1ccccc1OCc1ccc(C(=O)Nc2ccccc2)cc1,nt,57.0*,i,63.0*,11.9,-1.1,46.2*,27.4*,60.3*,37.3*
Cc1ccccc1CNC(=O)c1ccccc1SCC(=O)NCc1ccco1,nt,-26.5,i,5.3,13.2,-0.4,nt,nt,nt,nt
O=C(COC(=O)Cn1cnc2ccccc2c1=O)Nc1ccc(Cl)cc1,i,13.6,i,48.9*,5.2,-0.8,65.5*,1.5,28.2,3.6
Cc1c(Cl)cccc1Nc1nc(N)nc(CN2CCc3ccccc3C2)n1,i,9.8,i,33.9,-11.1,1.6,nt,nt,nt,nt
CC1CCN(c2ccc3c(c2)S(=O)(=O)c2cccc(C(=O)NCc4cccc(F)c4)c2C3=O)CC1,nt,91.4*,i,67.1*,-29.0,91.8*,25.9,35.7*,59.8*,62.5*
Cc1ccc(-n2c(SCC(N)=O)nnc2-c2ccc(S(=O)(=O)N3CCCCC3)cc2)c(C)c1,i,13.0,i,38.4*,-20.0,35.0,28.8,16.1*,31.7,34.4*
CCCOc1ccc(C(=O)Nc2cc(S(=O)(=O)N3CCOCC3)ccc2N2CCOCC2)cc1,nt,13.1,i,4.0,6.5,-1.9,nt,nt,nt,nt
O=C(CCc1ccccc1)NNC(=S)NC(=O)c1ccccc1,i,17.2,i,87.7*,20.4,79.5*,74.8*,55.5*,34.0,25.0*
O=C(O)C1=C(C(=O)N2CCN(C(=O)c3ccco3)CC2)CCCC1,i,13.2,i,43.1*,-7.2,7.7,51.6*,1.8,16.2,6.0
CCCCNC(=O)c1ccc(Cc2cn(C)c3ccccc23)nc1,nt,-2.6,nt,1.5,nt,nt,nt,nt,nt,nt
CC(Oc1ccc(F)cc1)C(=O)Nc1ccc(N2CCOCC2)cc1N1CCOCC1 (stereo unspecified),i,-14.5,i,0.9,14.5,-4.8,nt,nt,nt,nt
CCC1CCCCN1Cc1ccc(N)cc1 (stereo unspecified),i,5.5,i,1.9,-12.0,1.6,nt,nt,nt,nt
COc1ccc(C(CCN2CCCC(C)C2)c2c(OC)cc(OC)c3c(-c4ccccc4)cc(=O)oc23)cc1 (stereo unspecified),i,44.7,i,55.6*,-13.5,48.0,47.0*,37.1*,47.4,42.2*
CCCCCCCCN1C(=O)[C@H](CC(=O)NCCc2ccccc2OC)C[C@@]2(C(=O)OC)CCCCC=C12,nt,-7.1,nt,50.8*,nt,nt,80.5*,1.3,65.0*,12.6
O=C(Cn1nnc2ccccc2c1=O)NCCc1ccc(Cl)cc1Cl,i,44.8,i,54.2*,-7.5,-0.2,6.1,1.3,1.8,8.9
CN(C)C(=S)NC(=O)C(c1ccccc1)c1ccccc1,i,0.0,i,14.6,-18.9,1.7,nt,nt,nt,nt
COC(=O)C(Cc1ccccc1)NC(=O)CCCC(=O)NCc1cccc(OC)c1 (stereo unspecified),i,-24.2,i,5.2,-2.3,-0.6,nt,nt,nt,nt
COc1ccccc1C(=O)Nc1ccc(OCC(=O)N2CCCCC2C)cc1 (stereo unspecified),nt,7.6,i,5.8,2.9,0.6,nt,nt,nt,nt
Cc1cc(C)nc(/N=C(\N)Nc2ccc(S(=O)(=O)O)cc2)n1,nt,4.6,i,13.5,0.7,-1.1,nt,nt,nt,nt
Cc1cc(C)c(S(=O)(=O)Nc2ccc(C(=O)O)cc2)cc1S(=O)(=O)Nc1ccc(C(=O)O)cc1,i,-3.6,i,0.2,26.8,0.3,nt,nt,nt,nt
SMILES,TMEM16A inh,TAAR1 antag,ANO1 activ,TAAR1 ag,CRFBP-R2 block,CRFBP-R2 agonist,TAAR1 ag confirm,Ga16 nonsel ag,TAAR1 desensitize,Ga16 antag count
CN1CCCC(OC(=O)c2ccc(C(C)(C)C)cc2)C1 (stereo unspecified),i,-13.0,i,3.0,-3.5,0.0,nt,nt,nt,nt
O=C(Nc1cccnc1)c1ccc(-c2cc(Cl)ccc2Cl)o1,i,15.3,i,72.8*,-29.7,-1.7,40.2*,42.8*,40.1,19.4
FC(F)Oc1ccccc1NC(=S)NCCc1ccccc1,i,-14.1,i,51.0*,9.8,0.0,77.4*,5.4,35.2,5.2
CCCCc1c(-c2ccccc2OC)ncn1CCc1cccc(OC)c1,nt,17.4,nt,25.1,nt,nt,nt,nt,nt,nt
O=C(N/C(=C/C=C/c1ccccc1)C(=O)N1CCOCC1)c1ccccc1Cl,i,8.7,i,4.2,-14.8,1.1,nt,nt,nt,nt
CC(Sc1nnc(-c2ccncc2)n1C)C(=O)Nc1ccc(N2CCOCC2)cc1 (stereo unspecified),nt,-15.7,i,3.2,-4.4,0.3,nt,nt,nt,nt
CC(=O)N1N=C(c2cccc([N+](=O)[O-])c2)OC1(C)c1cccs1 (stereo unspecified),i,53.9*,nt,57.8*,10.9,-9.6,0.4,0.0,-0.3,8.0
